According to ChEMBL document CHEMBL4431376, “CZ415, a Highly Selective mTOR Inhibitor Showing in Vivo Efficacy in a Collagen Induced Arthritis Model” (ACS Med Chem Lett, 2016):
Values after ≈ are worked out from the molar mass of the structure shown.

What was measured:
[1] = target: T1, Cytochrome P450 1A (Homo sapiens, UniProt P04798+P05177); assay: Inhibition of CYP1A in human liver microsomes
T1 sequence (P04798 whole entry): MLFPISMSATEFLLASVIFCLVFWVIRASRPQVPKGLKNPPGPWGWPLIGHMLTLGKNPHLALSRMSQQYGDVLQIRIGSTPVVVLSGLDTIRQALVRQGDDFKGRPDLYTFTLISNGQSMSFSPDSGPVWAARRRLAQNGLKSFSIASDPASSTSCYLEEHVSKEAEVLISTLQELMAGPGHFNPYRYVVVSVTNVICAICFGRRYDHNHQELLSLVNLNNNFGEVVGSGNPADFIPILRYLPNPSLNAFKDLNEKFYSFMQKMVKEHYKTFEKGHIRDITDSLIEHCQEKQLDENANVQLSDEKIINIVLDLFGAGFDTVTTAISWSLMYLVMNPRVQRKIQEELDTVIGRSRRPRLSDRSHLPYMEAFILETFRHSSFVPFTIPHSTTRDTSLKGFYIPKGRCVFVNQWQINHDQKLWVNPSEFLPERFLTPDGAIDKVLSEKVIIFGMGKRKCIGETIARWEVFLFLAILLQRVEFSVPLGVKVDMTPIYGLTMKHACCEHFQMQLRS
T1 sequence (P05177 whole entry): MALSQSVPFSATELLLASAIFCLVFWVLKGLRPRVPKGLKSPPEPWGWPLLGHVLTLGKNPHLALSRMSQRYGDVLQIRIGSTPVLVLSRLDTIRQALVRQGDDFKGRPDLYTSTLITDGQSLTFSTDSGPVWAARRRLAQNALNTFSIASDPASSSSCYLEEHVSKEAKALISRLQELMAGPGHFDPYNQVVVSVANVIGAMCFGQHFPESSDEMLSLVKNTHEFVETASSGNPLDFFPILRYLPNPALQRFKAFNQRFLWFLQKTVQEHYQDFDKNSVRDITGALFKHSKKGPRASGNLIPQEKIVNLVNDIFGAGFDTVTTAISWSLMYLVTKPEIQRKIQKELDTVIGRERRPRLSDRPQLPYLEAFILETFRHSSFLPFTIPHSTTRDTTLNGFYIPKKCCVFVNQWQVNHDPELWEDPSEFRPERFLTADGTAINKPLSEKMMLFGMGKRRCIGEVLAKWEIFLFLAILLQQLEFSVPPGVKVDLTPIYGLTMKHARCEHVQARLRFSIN

[2] = target: T2, Cytochrome P450 2C8 (Homo sapiens, UniProt P10632); assay: Inhibition of CYP2C8 in human liver microsomes; format: ADME
T2 sequence (P10632 whole entry): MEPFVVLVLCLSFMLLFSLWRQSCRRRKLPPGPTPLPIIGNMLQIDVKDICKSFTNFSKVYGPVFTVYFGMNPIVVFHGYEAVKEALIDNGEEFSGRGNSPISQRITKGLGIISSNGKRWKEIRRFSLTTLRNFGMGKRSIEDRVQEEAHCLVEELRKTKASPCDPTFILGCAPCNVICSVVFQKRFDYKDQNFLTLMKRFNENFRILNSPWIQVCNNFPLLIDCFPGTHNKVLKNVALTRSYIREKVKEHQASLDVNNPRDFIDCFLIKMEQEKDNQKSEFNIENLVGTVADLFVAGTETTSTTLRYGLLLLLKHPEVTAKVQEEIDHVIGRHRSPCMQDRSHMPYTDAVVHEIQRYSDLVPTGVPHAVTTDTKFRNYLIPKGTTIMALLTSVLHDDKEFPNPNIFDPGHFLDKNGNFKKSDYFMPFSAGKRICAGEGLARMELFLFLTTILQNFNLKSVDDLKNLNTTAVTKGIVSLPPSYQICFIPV

[3] = target: Cytochrome P450 2C9 (Homo sapiens, UniProt P11712); assay: Inhibition of CYP2C9 in human liver microsomes; format: ADME
Chain of Cytochrome P450 2C9 (P11712 whole entry): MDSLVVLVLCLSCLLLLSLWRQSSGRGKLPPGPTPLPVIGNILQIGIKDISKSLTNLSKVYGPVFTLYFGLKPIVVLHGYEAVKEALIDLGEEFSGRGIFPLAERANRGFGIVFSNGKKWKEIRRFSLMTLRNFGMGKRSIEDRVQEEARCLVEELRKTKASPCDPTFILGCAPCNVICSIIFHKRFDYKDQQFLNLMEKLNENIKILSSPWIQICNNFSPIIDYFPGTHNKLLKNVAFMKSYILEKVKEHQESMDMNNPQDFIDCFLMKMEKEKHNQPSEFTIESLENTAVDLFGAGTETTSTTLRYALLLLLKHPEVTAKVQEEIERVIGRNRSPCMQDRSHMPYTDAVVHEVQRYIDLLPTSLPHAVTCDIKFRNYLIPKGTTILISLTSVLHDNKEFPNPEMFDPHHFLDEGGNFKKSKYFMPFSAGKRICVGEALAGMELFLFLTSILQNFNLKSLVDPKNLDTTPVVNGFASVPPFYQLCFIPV

[4] = target: Cytochrome P450 2C19 (Homo sapiens, UniProt P33261); assay: Inhibition of CYP2C19 in human liver microsomes; format: ADME
Chain of Cytochrome P450 2C19 (P33261 whole entry): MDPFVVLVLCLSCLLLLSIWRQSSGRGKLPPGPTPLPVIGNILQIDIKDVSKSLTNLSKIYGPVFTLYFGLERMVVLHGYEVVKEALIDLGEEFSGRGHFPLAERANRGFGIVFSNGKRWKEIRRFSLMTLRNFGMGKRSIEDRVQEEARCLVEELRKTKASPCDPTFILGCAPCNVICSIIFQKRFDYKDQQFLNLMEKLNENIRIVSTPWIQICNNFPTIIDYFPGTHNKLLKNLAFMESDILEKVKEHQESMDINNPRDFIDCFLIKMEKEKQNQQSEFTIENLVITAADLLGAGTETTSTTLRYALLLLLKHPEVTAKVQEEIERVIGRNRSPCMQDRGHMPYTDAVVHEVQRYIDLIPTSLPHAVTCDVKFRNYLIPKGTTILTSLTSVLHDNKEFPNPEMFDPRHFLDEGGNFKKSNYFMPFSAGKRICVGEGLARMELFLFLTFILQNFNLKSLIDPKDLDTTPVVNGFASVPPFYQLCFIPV

[5] = target: Cytochrome P450 2D6 (Homo sapiens, UniProt P10635); assay: Inhibition of CYP2D6 in human liver microsomes; format: ADME
Chain of Cytochrome P450 2D6 (P10635 whole entry): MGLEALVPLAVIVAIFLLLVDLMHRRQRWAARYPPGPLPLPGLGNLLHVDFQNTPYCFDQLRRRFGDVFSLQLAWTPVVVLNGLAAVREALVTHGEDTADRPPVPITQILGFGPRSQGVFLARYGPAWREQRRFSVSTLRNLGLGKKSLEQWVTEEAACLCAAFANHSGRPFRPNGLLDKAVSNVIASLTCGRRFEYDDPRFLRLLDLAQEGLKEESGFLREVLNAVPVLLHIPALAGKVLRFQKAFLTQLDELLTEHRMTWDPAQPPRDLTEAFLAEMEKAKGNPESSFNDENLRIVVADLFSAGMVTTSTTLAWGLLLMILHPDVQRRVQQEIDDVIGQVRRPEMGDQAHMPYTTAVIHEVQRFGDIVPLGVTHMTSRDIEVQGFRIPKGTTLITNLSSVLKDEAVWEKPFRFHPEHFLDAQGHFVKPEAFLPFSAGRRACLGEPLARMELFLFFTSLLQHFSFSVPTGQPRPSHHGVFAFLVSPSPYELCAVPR

[6] = target: T3, Cytochrome P450 3A4 (Homo sapiens, UniProt P08684); assay: Inhibition of CYP3A4 in human liver microsomes; format: ADME
T3 sequence (P08684 whole entry): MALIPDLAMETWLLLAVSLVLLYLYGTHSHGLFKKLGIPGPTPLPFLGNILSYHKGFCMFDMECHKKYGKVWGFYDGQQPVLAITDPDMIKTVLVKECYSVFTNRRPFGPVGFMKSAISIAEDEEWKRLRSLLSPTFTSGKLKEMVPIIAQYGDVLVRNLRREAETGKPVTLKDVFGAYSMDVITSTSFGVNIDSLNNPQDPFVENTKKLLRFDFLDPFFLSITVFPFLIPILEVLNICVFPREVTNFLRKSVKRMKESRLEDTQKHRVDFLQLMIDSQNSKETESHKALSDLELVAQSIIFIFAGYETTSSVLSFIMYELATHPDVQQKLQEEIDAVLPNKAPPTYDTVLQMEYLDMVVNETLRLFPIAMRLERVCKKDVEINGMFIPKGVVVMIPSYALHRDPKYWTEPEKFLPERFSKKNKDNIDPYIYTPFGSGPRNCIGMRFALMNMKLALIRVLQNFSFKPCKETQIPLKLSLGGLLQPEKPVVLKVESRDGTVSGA

[7] = target: T3, Cytochrome P450 3A4; assay: Induction of CYP3A4 in […] at 10 uM; format: ADME
How it was run: (§1)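 CYP3A4 induction tested at 10 μM. Time-dependent inhibition of CYP3A4 tested at up to 50 μM.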

[8] = target: T3, Cytochrome P450 3A4; assay: Time-dependent inhibition of CYP3A4 in human liver microsomes at 50 uM; format: ADME; how it was run: as §1
[9] = target: Voltage-gated inwardly rectifying potassium channel KCNH2 (Homo sapiens, UniProt Q12809); assay: Inhibition of human ERG expressed in HEK293 cells by whole cell patch clamp assay; format: cell-based
Chain of Voltage-gated inwardly rectifying potassium channel KCNH2 (Q12809 whole entry): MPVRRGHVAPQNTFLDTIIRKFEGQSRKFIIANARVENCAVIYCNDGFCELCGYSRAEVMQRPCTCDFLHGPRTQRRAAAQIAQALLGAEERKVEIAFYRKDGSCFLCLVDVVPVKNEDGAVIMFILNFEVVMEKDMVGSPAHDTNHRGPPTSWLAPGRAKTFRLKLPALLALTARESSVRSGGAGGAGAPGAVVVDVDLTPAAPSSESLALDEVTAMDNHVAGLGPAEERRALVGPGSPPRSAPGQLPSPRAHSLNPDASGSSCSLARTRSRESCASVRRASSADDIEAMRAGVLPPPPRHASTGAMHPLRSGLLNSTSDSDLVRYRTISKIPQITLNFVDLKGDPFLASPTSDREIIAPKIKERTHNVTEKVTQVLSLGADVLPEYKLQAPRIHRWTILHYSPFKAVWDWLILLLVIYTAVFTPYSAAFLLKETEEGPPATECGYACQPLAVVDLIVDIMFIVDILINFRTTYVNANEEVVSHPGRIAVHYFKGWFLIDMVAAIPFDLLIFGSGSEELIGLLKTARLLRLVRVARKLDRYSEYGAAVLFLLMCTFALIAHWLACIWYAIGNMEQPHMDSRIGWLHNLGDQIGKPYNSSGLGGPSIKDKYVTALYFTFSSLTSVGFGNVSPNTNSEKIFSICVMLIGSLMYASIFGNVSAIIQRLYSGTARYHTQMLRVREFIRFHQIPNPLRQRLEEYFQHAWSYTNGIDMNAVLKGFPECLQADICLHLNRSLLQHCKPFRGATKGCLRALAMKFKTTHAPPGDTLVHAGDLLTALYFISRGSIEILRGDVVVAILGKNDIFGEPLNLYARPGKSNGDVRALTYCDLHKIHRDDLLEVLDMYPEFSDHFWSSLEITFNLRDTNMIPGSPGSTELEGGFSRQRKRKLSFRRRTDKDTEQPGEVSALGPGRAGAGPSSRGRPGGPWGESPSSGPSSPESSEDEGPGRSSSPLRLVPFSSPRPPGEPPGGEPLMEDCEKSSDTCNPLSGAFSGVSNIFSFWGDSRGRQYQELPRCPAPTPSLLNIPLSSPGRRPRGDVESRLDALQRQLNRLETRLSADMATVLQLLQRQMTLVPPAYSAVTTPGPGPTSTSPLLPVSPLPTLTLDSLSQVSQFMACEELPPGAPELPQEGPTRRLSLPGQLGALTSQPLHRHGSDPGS
How it was run: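 hERG measured by whole-cell patch clamp in HEK293 cells, reported as IC50.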

[10] = Mutagenicity in Salmonella typhimurium by Ames test; format: toxicity; conditions: salmonella enterica subsp. enterica serovar typhimurium
[11] = system: Lymphoma cell line; assay: Genotoxicity in mouse lymphoma cells in presence of rat liver S9 fraction; format: toxicity, cell-based
[12] = system: Lymphoma cell line; assay: Genotoxicity in mouse lymphoma cells in absence of rat liver S9 fraction; format: toxicity, cell-based
[13] = Distribution coefficient, logD of compound at pH 7.4; format: physicochemical; conditions: octanol/water
How it was run: (§2)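 logD measured at pH 7.4. Kinetic solubility measured by CLND. Solubility also measured in FaSSIF and FeSSIF biorelevant media.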

[14] = Kinetic solubility of compound by chemiluminescent nitrogen detection method; format: physicochemical; conditions: read-out: Kinetic_solubility; how it was run: as §2
[15] = Solubility of compound in fasted state simulated intestinal fluid; format: physicochemical; how it was run: as §2
[16] = Solubility of compound in fed state simulated intestinal fluid; format: physicochemical; how it was run: as §2
[17] = Apparent permeability from apical to basolateral side in human CaCo2 cells; format: ADME, cell-based; conditions: Caco-2
How it was run: (§3)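 Caco-2 monolayer permeability, measured as Papp in the apical-to-basolateral and basolateral-to-apical directions.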

[18] = Apparent permeability from basolateral to apical side in human CaCo2 cells; format: ADME, cell-based; conditions: Caco-2; how it was run: as §3
[19] = Intrinsic clearance in pooled rat liver microsomes at 1 uM incubated up to 40 mins in presence of NADPH by LC-MS/MS analysis; format: ADME, Microsome
How it was run: (§4)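 Metabolic stability was assessed in liver microsomes (rat, dog, human) and hepatocytes (dog, human). Intrinsic clearance was calculated as μL/min/g liver.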

[20] = Intrinsic clearance in pooled dog liver microsomes at 1 uM incubated up to 40 mins in presence of NADPH by LC-MS/MS analysis; format: ADME, Canis lupus familiaris, Microsome; how it was run: as §4
[21] = Intrinsic clearance in pooled human liver microsomes at 1 uM incubated up to 40 mins in presence of NADPH by LC-MS/MS analysis; format: ADME, Microsome; how it was run: as §4
[22] = Intrinsic clearance in pooled cryopreserved dog hepatocytes at 1 uM incubated up to 90 mins by LC-MS/MS analysis; format: ADME, cell-based, Canis lupus familiaris, Hepatocyte; conditions: 1.5 h; how it was run: as §4

- inhibition (INH) [1]: Not Active
- inhibition (INH) [2]: Not Active
- inhibition (INH) [3]: Not Active
- inhibition (INH) [4]: Not Active
- inhibition (INH) [5]: Not Active
- inhibition (INH) [6]: Not Active
- Activity [7]: Not Active
- TDI [8]: Not Active
- logD [13]: 4.31
- solubility kinetic [14]: 150 µM (≈ 68.7 µg/mL)
- solubility [15]: 11.1 µg/mL (≈ 24.2 µM)
- solubility [16]: 60.1 µg/mL (≈ 131 µM)
- Papp A→B [17]: 0.047 ×10⁻⁶ cm/s
- Papp B→A [18]: 0.102 ×10⁻⁶ cm/s
- CLH [19]: < 0.6 µL/min/g
- CLH [20]: < 1.1 µL/min/g
- CLH [21]: 1.5 µL/min/g
- CLH [22]: < 0.8 µL/min/g
Compound: CCNC(=O)Nc1ccc(-c2nc(N3CCOC[C@@H]3C)c3c(n2)C(C)(C)S(=O)(=O)C3)cc1
- IC50 [9]: 48 µM
- Activity [10]: Non-Toxic
- Activity [11]: Non-Toxic
- Activity [12]: Non-Toxic
